Source: PubChem BioAssay
RanGTP-Imp inh – inhibitors of RanGTP-importin-beta interaction, primary screen, biochemical, FRET, CFP-Ran, YFP-importin-beta, homogeneous | 300,000 compounds, 1.1% hits | inhibition, % (concentration not given with the values) | AID 2216 | cell-free CFP-Ran/YFP-importin-beta FRET ratio;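 active = more than half of the replicate wells show a fall in the fluorescence ratio signal beyond about 16%, limit read from the data, passing the limit was not always enough; inconclusive = exactly half of the replicate wells pass the set limit; inactive = fewer than half of replicates pass the limit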
Vif imaging – blocks HIV Vif function; HEK293T cells, Vif self-association by quenched fluorescence, imaging, 24 h; AID 602346; 340,000 compounds, 0.35% hits; inhibition, % at 7.49 µM; in the data active = inhibition above about 50%, passing the limit was not always enough; inconclusive = no clear call, values can overlap the other calls; inactive = below about 31%
Rce1 inh – blocks yeast Ras-converting enzyme. Q03530. yeast membranes, quenched prenylated peptide cleavage fluorescence. 290,000 compounds, 0.27% hits. calls only;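 active = fall in fluorescence gain of 50% or more versus controls, with final raw signal at or below 3038400; inconclusive = same 50% fall but final raw signal above 3038400; inactive = fall in fluorescence gain under 50%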
Target sequence (Q03530 whole entry, looked up): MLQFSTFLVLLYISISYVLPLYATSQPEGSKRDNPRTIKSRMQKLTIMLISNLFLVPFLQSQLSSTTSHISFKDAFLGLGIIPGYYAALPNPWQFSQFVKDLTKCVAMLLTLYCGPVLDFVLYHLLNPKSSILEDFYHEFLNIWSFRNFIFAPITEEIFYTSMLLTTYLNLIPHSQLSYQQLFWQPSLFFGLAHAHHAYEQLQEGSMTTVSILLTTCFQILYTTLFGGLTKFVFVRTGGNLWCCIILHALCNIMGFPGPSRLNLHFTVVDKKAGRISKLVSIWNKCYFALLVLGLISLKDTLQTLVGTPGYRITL
Runt-CBFb FRET – blocks binding of human RUNX1 Runt domain to CBFb | Q01196+Q13951 | inhibition, % at 20 µM | Cerulean-Runt/Venus-CBFb FRET ratio 530/480, 1 h | AID 1496 | 220,000 compounds, 0.46% hits;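 active = inhibition over about 50% at 20 µM in the single-dose screen, limit read from the data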
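Buffer or medium: Tris pH 7.5 buffer with BSA. Assay system: Cerulean-labeled Runt domain protein. Amount: each fluorescent fusion protein 100 nM. Read-out basis: loss of energy transfer signal. Incubation: 1 h compound exposure, room temperature. Probe or stimulus: Venus-CBFb binding partner, 100 nM. Detection: FRET, excitation 422 nm, emission at 530 and 480 nm.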
Runt-SMMHC FRET – blocks binding of human RUNX1 Runt domain to CBFb-SMMHC. Q01196+Q13951. Cerulean-Runt/Venus-CBFb-SMMHC FRET ratio 530/480, 1 h. inhibition, % at 20 µM. 220,000 compounds, 0.74% hits. AID 1434;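 active = mean inhibition across duplicate retests at 20 µM reaching about 50%, limit read from the data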;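 also: inhibitors lower the FRET ratio by blocking Runt binding to CBFb-SMMHC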
Numbers stand for hits; 0 = inactive; ? = inconclusive; - = no result shown; + = active, no number. Compounds with a hit are over-represented: about 1.7% of the library has one in this group of screens.

SMILES	RanGTP-Imp inh	Vif imaging	Rce1 inh	Runt-CBFb FRET	Runt-SMMHC FRET
COc1ccc(C)cc1NC(=O)CNC(C)C(=O)Nc1cc(Cl)ccc1Cl (stereo unspecified)	0	0	0	0	0
NS(=O)(=O)c1ccc(NC(=O)CN2CCc3ccccc3C2)cc1	0	0	0	-	-
COc1cc([C@@H]2c3cc4c(cc3[C@H](O)[C@H]3COC(=O)[C@H]23)OCO4)cc(OC)c1OC	0	+	0	0	0
O=C(CNC(=O)c1ccccc1)NCCc1ccc(O)c(O)c1	0	0	0	-	-
CNC(=O)/C(C#N)=C/c1c(N2CCN(c3ccccc3)CC2)nc2c(C)cccn2c1=O	19.0	-	0	-	-
COc1ccc(C2CC3(O)NC(=O)C(C#N)(C3C)C2(C#N)C#N)cc1 (stereo unspecified)	0	66	0	0	0
CCCCn1c(NC(C)=O)c(C#N)c2nc3ccccc3nc21	30	0	0	0	79
CC1CN(S(=O)(=O)c2cccc(C(=O)NCCCn3ccnc3)c2)CC(C)O1 (stereo unspecified)	0	0	0	0	0
Cn1c(=O)c(Oc2ccc(F)cc2)c(O)c2ccccc21	0	0	0	0	0
COC(=O)CN(C)C(=O)c1ccccc1OC1CCN(S(C)(=O)=O)CC1	0	0	0	-	-
COc1cccc(C(=O)NCCC(=O)NCc2cc(=O)n(C)c(=O)n2C)c1	0	0	0	-	-
O=C(O)c1ccc2c(c1)C(=O)/C(=C\c1ccco1)C2=O	0	?	0	0	0
CCSc1nnc(NC(=O)CSc2nccn2-c2cc(C)cc(C)c2)s1	26	-	0	0	0
Cc1ccc(C(=O)NC2CCN(CC(=O)NCc3cccs3)CC2)cc1	0	0	0	0	0
Cc1oc(C)c2c(=O)ccc3c(c12)OC(N)=C(C#N)C3c1ccccc1Cl (stereo unspecified)	28	0	0	0	0
Cc1ccc(C(=O)N2CC(C)OC(C)C2)cc1S(=O)(=O)N1CCCCC1 (stereo unspecified)	-	0	-	-	-
Cc1nnc2ccc(-c3ccc(NS(=O)(=O)c4ccc(F)cc4F)cc3)nn12	0	71	0	-	-
Cc1ccccc1NC(=O)c1nn(C)c2c1CS(=O)(=O)c1ccccc1-2	0	0	0	-	-
COc1cc(NC(=O)COc2ccccc2C)ccc1NC(=O)c1ccco1	0	0	0	-	-
CCn1c(C)c(C(C)=O)c(N2CCN(c3ccc(F)cc3)CC2)nc1=S	20	0	0	0	0
CCN(CC)CCCN1C(=O)C(O)=C(C(=O)c2ccc(C)o2)C1c1ccc(C)o1 (stereo unspecified)	0	0	0	0	0
O=C(NNC1=C(C(=O)C(F)(F)F)CCC1)c1cccc(Cl)c1	0	0	0	0	0
COCCCn1c(=NC(=O)c2ccncc2)c(C#N)cc2c(=O)n3cccc(C)c3nc21	68	0	0	0	62
c1ccc2c(NCCCN3CCOCC3)c3ccccc3nc2c1	-	-	-	99	92
CSc1ccc(CN(C)CC(=O)NCCc2ccccc2)cc1	0	69	0	-	-
SMILES	RanGTP-Imp inh	Vif imaging	Rce1 inh	Runt-CBFb FRET	Runt-SMMHC FRET
O=C1OCCN1C(=O)[C@H]1[C@H](c2ccc(F)cc2)C(c2ccc(F)cc2)=NN1c1ccc(Br)cc1	0	0	+	0	0
CC(C)(C)c1cc[n+](-c2[nH]c(=O)sc2/C=N/N=C(\[O-])c2cccnc2)cc1	0	0	0	-	-
COc1ccc2[nH]c(C(=O)NCCCn3ccnc3)cc2c1	0	0	+	-	-
O/N=C/Cc1[nH]c2ccccc2c1-c1ccccc1	0	0	0	-	-
COc1ccccc1NS(=O)(=O)c1ccc(C(=O)NCCCN2CCOCC2)cc1	-	89	-	-	-
CC(=O)c1c(C)[nH]c(C(=O)NCc2ccccc2)c1C	0	0	0	50	0
CC(C)CC(=O)NC(C)C(c1cccs1)N1CCOCC1 (stereo unspecified)	0	0	0	0	0
Cc1nnc2ccc(-c3ccc(NS(=O)(=O)c4ccccc4F)cc3)nn12	0	0	0	-	-
CCOc1ccc(C2C(C(=O)OC)=CN(C(C)c3ccccc3)C=C2C(=O)OC)cc1 (stereo unspecified)	0	0	+	-	-
COc1ccc(-c2cc(C(=O)NC3CC3)c3ccccc3n2)cc1	0	0	0	-	-
Cc1ccc(C2(COC(=O)C(C)C)CO2)c(OC(=O)C(C)C)c1 (stereo unspecified)	0	0	+	0	0
CCOc1ccc(C(C)=O)cc1COC(=O)c1cc([N+](=O)[O-])ccc1N1CCOCC1	0	71.4	0	-	-
Cc1nnc(SC(C)C(=O)Nc2sc3c(c2C#N)CCCC3)[nH]c1=O (stereo unspecified)	0	53.0	0	-	-
